# Source: PubChem (several laboratories)
# Lipid droplet: modulators of hepatic lipid droplet formation; actives 0.4% (n = 240,000); AML12 mouse hepatocytes, oleate lipid droplets, BODIPY imaging; inhibition, % at 6.5 µM;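 active means lipid droplet intensity inhibited by at least 50%, with more than 500 cells counted; inconclusive means wells with under 300 cells, treated as cytotoxic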
#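 Assay system: AML12 mouse liver cells | Compound dosing: One dose, 6.5 µM compound | Read-out basis: Droplet intensity reduction, % inhibition | Measured by: Fluorescence imaging, 20x objective, two fields per well | Schedule: Overnight treatment with compound plus oleate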
# L929 necroptosis: L929 zVAD cell death inhibition; viability rescue, % at 10 µM; actives 0.38% (n = 220,000); L929 zVAD necroptosis rescue, ATP luminescence, 24 h; with zVAD 60 µM; AID 1377;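 active means activation, scaled between plate controls, above about 75%, limit read from the data; inactive means activation under that limit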;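 further: 0% = zVAD with DMSO and 100% = DMSO alone without zVAD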
# M18AAP inhibitor: PfM18AAP enzyme inhibition. recombinant PfM18AAP, H-Glu-NHMec fluorogenic cleavage. AID 1822. actives 1.2% (n = 290,000). inhibition, % at 7.35 µM;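 active means inhibition above the campaign mean inhibition over all tested compounds plus 3 SD, cut at about 28% in these data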;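 further: 0% = plate median of test compound wells and 100% = 2 mM ZnCl2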
# TNF necrop inh: inhibitors of TNF-alpha induced necroptosis in Jurkat FADD-/- cells; activation (protection from cell death), % at 10 µM; actives 0.068% (n = 220,000); AID 463075; Jurkat FADD-/- TNF necroptosis rescue, ATP luminescence, 24 h; 0 = TNF only, 100 = no-TNF cells;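 active means activation, meaning protection from cell death, of at least 50% relative to plate controls; inactive means activation below 50%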;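 further: necroptosis triggered by 40 ng/mL TNF-alpha added together with compound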
# RBBP9 inhibitor: inhibitors of human serine hydrolase RBBP9 | AID 1515 | actives 0.2% (n = 220,000) | inhibition, % at 7.94 µM | O75884 | recombinant RBBP9, FP-Rh probe fluorescence polarization;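 active means inhibition above the campaign mean of all tested compounds plus 3 SD, cut at about 14% in these data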;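 further: plate controls were DMSO wells with RBBP9 for no effect and wells lacking RBBP9 protein for full effect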
# Target sequence (O75884 whole entry, looked up): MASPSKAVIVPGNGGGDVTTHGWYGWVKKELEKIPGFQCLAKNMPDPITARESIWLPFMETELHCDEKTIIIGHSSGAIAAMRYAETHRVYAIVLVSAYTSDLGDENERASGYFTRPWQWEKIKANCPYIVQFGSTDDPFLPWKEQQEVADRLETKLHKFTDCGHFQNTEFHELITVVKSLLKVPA
#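 Measured by – fluorescence polarization · Test system – RBBP9 protein · Input – 2.5 µM RBBP9 dispensing solution, before mixing · Measure – percent inhibition from mP, scaled between DMSO and no-protein wells · Benchmarks – DMSO-treated enzyme wells and wells lacking RBBP9 · Times – preincubation 30 min plus labeling 45 min at 25 °C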
# TbHK1 inh: blocks Trypanosoma brucei hexokinase 1 activity; recombinant TbHK1, G6PDH-coupled NADH A340; inhibition, % at 10 µM; actives 0.11% (n = 220,000);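 active means inhibition of 50% or more in the single-dose primary screen; inactive means inhibition below 50%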
# RBBP9 inh conf: confirmation of human RBBP9 inhibitors; shares compounds with RBBP9 inhibitor; recombinant RBBP9, FP-Rh probe fluorescence polarization; inhibition, % at 7.94 µM; actives 36% (n = 410);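 active means inhibition above the hit cutoff derived for the primary screen, cut at about 15% in these data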;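 further: 0% = RBBP9 with DMSO and 100% = wells lacking RBBP9 protein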
# * marks the source's active call; other numbers are inactive results; ? = inconclusive; / = not tested or not shown. Compounds with a hit are over-represented: about 2% of the library has one in this group of screens.
SMILES,Lipid droplet,L929 necroptosis,M18AAP inhibitor,TNF necrop inh,RBBP9 inhibitor,TbHK1 inh,RBBP9 inh conf
O=C1C2CC=CCC2C(=O)N1Cc1ccccc1 (stereo unspecified),-9,/,14,22,19*,-3,9
COc1cc(/C=N/Nc2ccc(F)cc2F)cc(OC)c1O,7,0,6,-2,17*,11,53*
COc1ccc(C(=O)Nc2nnc(Cc3ccc(OC)c(OC)c3)s2)cc1,-2,/,-12,/,/,/,/
CCCC(=O)n1nc(-c2ccc(C)cc2)nc1NCc1ccco1,8,14,-15,1,17*,-16,9
O=C(O)C1C2C=CC(C2)C1C(=O)Nc1ccc2c(c1)OCCO2 (stereo unspecified),-3,0,-1,31,-3,3,/
O=[N+]([O-])c1c(NCCCO)cc(Sc2nc3ccccc3s2)c2nonc12,/,1,-45,-23,17*,0,23*
C/C(=N\n1nnnc1Nc1ccccc1)c1ccc(N)cc1,/,1,3,-1,-3,-13,/
CSc1nc(Cl)cc(=O)[nH]1,4,0,1,3,15*,-1,1
CCn1c(SCC(=O)c2ccccc2)nnc1-c1cccnc1,3,3,-6,1,15*,-7,5
O=C(O)c1cccc(NC(=S)N/N=C/c2ccccn2)c1,10,1,20,1,-12,-11,/
O=c1c(-c2ccco2)[n+]([O-])c2ccccc2n1OCc1ccccc1F,22,0,18,0,15*,-8,4
O=C(CC1Nc2cccc3cccc(c23)NC1=O)Nc1ccccc1 (stereo unspecified),15,5,23,2,16*,18,12
COc1ccc(C2CC(=O)N3CN(c4ccc(C)c(Cl)c4)CSC3=C2C#N)cc1 (stereo unspecified),/,0,17,-1,-4,-9,/
CC1CCC/C(=C\Nc2ccc(C(=O)O)c(O)c2)C1=O (stereo unspecified),-10,1,26,1,8,-52,/
COc1ccc2c(c1)c1ccc3c(c1n2C)C(=O)C=CC3=O,4,18,5,-31,63*,-25,71*
CCCCCc1ccc(OCCCC[n+]2cccc(C)c2)c(CCCCC)c1,-31,4,4,-11,15*,33,0
Cc1c(NC(=O)CN2C(=O)NC3(CCC(C)CC3)C2=O)c(=O)n(-c2ccccc2)n1C (stereo unspecified),5,4,2,0,-3,4,/
COc1cccc(NC(=O)c2cc3ccccc3oc2=O)c1,1,/,-6,/,/,/,/
COc1ccc(O)c(C=Nc2cc(NC(C)=O)c(Cl)cc2Cl)c1,-8,0,4,1,15*,34,4
CC1CCCCC1NC(=O)c1ccc(S(=O)(=O)NCc2ccco2)cc1 (stereo unspecified),-32,1,-3,1,18*,0,1
CCc1ccccc1NC(=O)CSc1nnc(Cn2nnc3ccccc32)n1C,2,1,1,-1,15*,0,5
Cc1ccc(-c2cc(C(F)F)n3ncc(C(=O)N4CCN(c5cccc(C)c5C)CC4)c3n2)cc1,1,2,1,-2,-3,-14,/
CC(Cn1cnc2ccccc21)C(=O)O (stereo unspecified),6,0,-3,-2,15*,8,7
Nc1ccccc1N1CCN(C(=O)c2ccccc2)CC1,-6,2,10,1,15*,2,1
CCOc1ccc(NC(=S)N2CCN(S(C)(=O)=O)CC2)cc1,-4,/,2,/,/,/,/
S=c1nccc(-c2ccc(Cl)cc2)[nH]1,-13,0,1,-6,-1,-6,/
CCN(CC)CCNc1nc2c(c(=O)[nH]c(=O)n2C)n1CC(O)COc1ccc(Cl)cc1Cl (stereo unspecified),/,0,-5,-1,-3,6,/
